Results from different studies.
Compare with care: the assays were run in different laboratories.
Target: Rho-associated protein kinase 2 (ROCK2, Homo sapiens, UniProt O75116)

O=C(CSc1nc2nccnc2c(=O)n1CCc1ccccc1)Nc1nccs1 — inhibition (enzyme activity, inhibitor; 10 µM): 2%
Cc1c(NC(=O)c2cc(C(N)=O)nc3cc(F)ccc23)c(C(F)(F)F)nn1Cc1ccc(C(C)(C)C)cc1 — remaining binding (cell-free assay, competition with immobilised ligand; 1 µM): 100%
Cn1cncc1C1=CN(c2ncnc3[nH]cnc23)CCS1 — inhibition (enzyme activity, inhibitor, radiometric; 50 nM): 19.6%
CS(=O)(=O)CCNCc1ccc(-c2ccc3ncnc(Nc4ccc(OCc5cccc(F)c5)c(Cl)c4)c3c2)o1 — remaining signal (cell-free assay; 0.5 µM): 92.7%
CC(C)(O)[C@H]1CC[C@H](Nc2ccc3ncc(-c4cccc(C(F)(F)F)c4)n3n2)CC1 — remaining activity (enzyme activity, inhibitor; 1 µM): 92.8%
FC(F)c1nc2ccccc2n1-c1nc(N2CCOCC2)nc(N2CCOCC2)n1 — remaining activity (enzyme activity, inhibitor; 10 µM): 85%
O=C(Nc1cnc(Oc2ccc(F)cc2)nc1)N1CCc2ncccc2[C@@H]1c1ccc(F)cc1 — remaining binding (cell-free assay, competition with immobilised ligand; 1 µM): 100%
CNCc1ccc(-c2cc(-c3nc(-c4ccc(S(=O)(=O)C(C)C)cc4)cnc3N)on2)cc1 — inhibition (enzyme activity, inhibitor; 0.4 µM): 0%
Cc1ccc(C(=O)Nc2ccc(CN3CCN(C)CC3)c(C(F)(F)F)c2)cc1C#Cc1cnc2cccnn12 — remaining activity (enzyme activity, inhibitor; 23.5 nM): 89%
CCS(=O)(=O)c1cc2cc(C[C@@](O)(CC(C)(C)c3ccc(F)cc3C(N)=O)C(F)(F)F)[nH]c2cn1 — remaining binding (cell-free assay, competition with immobilised ligand; 1 µM): 76%
O=C(Nc1cnn(-c2csc(C(=O)NC3COC3)c2)c1)Nc1ccccc1Cl — remaining activity (enzyme activity, inhibitor; 5 µM): 100%
O=C1Nc2ccc(Cl)cc2C1=Cc1cc(Cl)c(O)c(Cl)c1 — remaining signal (cell-free assay; 0.5 µM): 90.6%
CCCOc1ccc(OC)c(F)c1C(=O)c1ccc(C(=O)N[C@@H]2CNC[C@H]2NC(=O)c2ccc3[nH]ncc3c2)cc1 — remaining activity (enzyme activity, inhibitor; 0.75 µM): 4%
CC(C)(C)C(=O)c1sc(NC2CCCCC2)nc1N — remaining activity (enzyme activity, inhibitor; 10 µM): 107%
CNC(=O)c1cc(Oc2ccc(NC(=O)Nc3ccc(Cl)c(C(F)(F)F)c3)cc2)ccn1 — inhibition (enzyme activity, inhibitor; 0.3 µM): -11%
Cn1cnc(Br)c1C1=CN(c2ncnc3[nH]cnc23)CCS1 — inhibition (enzyme activity, inhibitor, radiometric; 2 µM): 77.6%
COc1cc(Nc2cnc(C#N)c(O[C@H](C)CN(C)C)n2)ncc1-c1cnn(C)c1 — remaining activity (enzyme activity, inhibitor, radiometric; 10 µM): 40%
Cc1cnc(NC2CCOCC2)nc1-n1cnc(C(=O)NC(CN)c2cc(F)cc(Cl)c2)c1 (stereo not drawn) — remaining activity (enzyme activity, inhibitor, radiometric; 1 µM): 25%
CC(C)(C)c1nc2c(s1)c1nc(N)ncc1c1ccc(NS(=O)(=O)c3c(F)cccc3F)c(F)c12 — remaining activity (enzyme activity, inhibitor, radiometric; 1 µM): 100%
CO[C@@H](C)c1c(Nc2ccc([C@@H](N(C)C(=O)C3CCS(=O)(=O)CC3)C(F)(F)F)cc2)cnc2cc(Cl)nn12 — remaining binding (cell-free assay, competition with immobilised ligand; 1 µM): 100%
COc1cc2ncnc(Nc3ccc(Oc4ccccc4)c(C)c3C)c2cc1OC — inhibition (enzyme activity, inhibitor; 1 µM): 8%
COc1cc(Cl)c(C(=O)N[C@@H](CN[C@H]2CC[C@@H](N)CC2)Cc2ccc(C#N)cc2)cc1-c1ccc(CN[C@H](C)c2ccc(C)cc2)o1 — remaining activity (enzyme activity, inhibitor; 1 µM): 96%
CC/C(=N\NC(=O)NCc1cccc(O)c1)c1ccc(O)c(C)c1O — inhibition (enzyme activity, inhibitor; 0.1 µM): 82.6%
CNc1cccc2cc(C(=O)Nc3ccc(C(=O)O)cc3)c(=O)[nH]c12 — inhibition (enzyme activity, inhibitor; 10 µM): 7.9%
CCN(CC)c1ccc(C2=NNC(=O)CC2C)cc1[N+](=O)[O-] (stereo not drawn) — remaining activity (enzyme activity, inhibitor; 10 µM): 99%
Cc1ccc(NC(=O)c2ccc(C)c(C(F)(F)F)c2)cc1C#Cc1nn(C2CCC(O)CC2)c2ncnc(N)c12 (stereo not drawn) — remaining signal (cell-free assay; 10 µM): 56%
FC(F)(F)c1ccc2c(c1)nc(-c1cccnc1)n2C1CC1 — remaining binding (cell-free assay, competition with immobilised ligand; 1 µM): 100%
c1ccc2c(-c3ccncc3)c[nH]c2c1 — remaining signal (cell-free assay; 0.5 µM): 71.9%
Cc1ccc(Nc2nccc(N(C)c3ccc4c(C)n(C)nc4c3)n2)cc1S(N)(=O)=O — inhibition (enzyme activity, inhibitor; 0.3 µM): -15%
CN(C)CC#Cc1ccc(OCCCc2sc(N3CCc4cccc(C(=O)Nc5nc6ccccc6s5)c4C3)nc2C(=O)O)c(F)c1 — remaining binding (cell-free assay, competition with immobilised ligand; 1 µM): 100%
N#CCCc1ccc2c(c1)-c1[nH]c3ccc([N+](=O)[O-])cc3c1CC(=O)N2 — remaining signal (cell-free assay; 0.5 µM): 28.6%
Fc1cccc(-n2cnc3c(NCc4nc5c(F)c(F)ccc5[nH]4)nc(N4CCOCC4)nc32)c1 — binding vs control (binding, competition with immobilised ligand; 10 µM): 54%
O=C1NC(c2ccccn2)Sc2ccccc21 (stereo not drawn) — remaining binding (cell-free assay, competition with immobilised ligand; 1 µM): 67%
Nc1ncnc2occ(-c3ccc(NC(=O)Nc4cc(C(F)(F)F)ccc4F)cc3)c12 — remaining signal (cell-free assay, inhibitor; 20 µM): 0%
Cc1cc(NC(=O)c2cccc3cc(-c4cccc5[nH]nc(N)c45)ccc23)ccc1F — activity vs control (enzyme activity, inhibitor; 0.1 µM): 98%
COc1ccc2c(c1)O[C@H](c1ccc(OC)c(OC)c1)C[C@@H]2NC(=O)C1(c2ccc3c(c2)OC(F)(F)O3)CC1 — remaining binding (cell-free assay, competition with immobilised ligand; 1 µM): 88%
